HUVEC inhibit = human endothelial cell proliferation inhibition. HUVEC proliferation, CellTiter-Glo luminescence, 72 h; active compounds read low. viability, % at 10 µM (by protocol). 86,000 compounds, 1.1% hits. AID 648;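 active = viability at or below 30%; inactive = viability above 30%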;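 also: 100% = median luminescence of DMSO-only cell control wells on each plate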
H69AR inhibit = growth inhibitors of human H69AR lung tumor cells | H69AR lung tumor viability, ATP luminescence, 72 h; active compounds read low | viability, % at 10 µM | 85,000 compounds, 6% hits | AID 598;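 active = viability at or below 40%; inactive = viability above 40%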;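 also: multidrug resistant small cell line overexpressing MRP-1 efflux transporter; 100% = mean luminescence of untreated control wells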
Cav32 inh = inhibitors of human Cav3.2 T-type calcium channel. O95180. Cav3.2-expressing cells, Fluo-4 calcium fluorescence FDSS; active compounds read low. B-score at 10 µM. 100,000 compounds, 4% hits;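 active = single-dose well whose peak fluorescence ratio is a statistical outlier from its plate by either plate-standardised score or position-corrected B-score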
PTEN del growth = growth suppressors of cells with PTEN tumor suppressor deletion. HCT116 PTEN-null viability, CellTiter-Glo, 60 h; active compounds read low. viability, % at 10 µM. 140,000 compounds, 1.2% hits;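 active = viability at or below a set limit, 4 SD under the median of all tested compounds, cut at about 3.7% in these data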;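 also: PTEN knockout HCT116 line with beta catenin targeted HCT116 as companion control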
bCat KO growth = beta-catenin-lacking colon tumor cell growth suppression; HCT116 beta-catenin knockout viability, CellTiter-Glo, 60 h; active compounds read low; viability, % at 10 µM; 140,000 compounds, 1.5% hits;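 active = viability at or under a set limit, the compound median less 4 SD, cut at about 6% in these data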;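 also: 0% = Hyamine 1622 control at 20 µM and 100% = untreated cell control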
Lung fibro prol = blocks proliferation of human lung fibroblasts. LL 47 human lung fibroblast viability, ATP luminescence; active compounds read low. viability, % at 10 µM. 85,000 compounds, 1.1% hits. AID 719;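 active = viability at or below 50% in the single dose screen; inactive = viability above 50%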;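 also: compound exposure lasted 72 h before the ATP readout; 100% = median luminescence of untreated cell-only wells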
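Test system: LL 47 human lung fibroblasts / Quantity: 1,150 cells in each well / Medium: IMEM growth medium with 15% fetal bovine serum / Incubation: 72 h compound exposure at 37 °C after overnight plating / Detection: CellTiter-Glo luminescence measuring cellular ATP / Read-out: % viability versus median cells-only luminescence / Benchmarks: cell-only wells, no compound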
* hit, by the source's call; x = no result shown. A selection: hits, their analogues and other compounds. The true share with any hit is near 7.1%.

SMILES | HUVEC inhibit | H69AR inhibit | Cav32 inh | PTEN del growth | bCat KO growth | Lung fibro prol
O=C(O)CCC(=O)CCC(=O)c1ccc(Cl)cc1 | 101 | 74 | 0.29 | 86 | 86 | 115
COc1ccc(N/N=C(/N=Nc2nc(C)cc(=O)[nH]2)c2ccccc2)cc1 | 21* | 27* | 0.0037 | 8 | 13 | 16*
Cc1cccc(NC(=O)CSc2nc3[nH]ncc3c(=O)n2-c2ccccc2)c1 | x | x | x | 80 | 86 | x
Cc1csc(NC(=O)CCS(=O)(=O)c2ccc(Br)cc2)n1 | 94 | 94 | 1.2 | 44 | 61 | 95
c1ccc(-c2noc(CSc3nnc(Cc4cccs4)n3-c3ccccc3)n2)cc1 | 103 | 85 | -4.7* | 94 | 104 | 96
CC(C)Oc1ccc(Br)cc1/C=N\NC(N)=S | x | x | x | 80 | 79 | x
Cc1c(Cc2ccc3c(c2)OCO3)sc(NC(=O)C(C)(C)C)c1C#N | 85 | 38* | 0.032 | 40 | 47 | 84
CCOc1ccc(CCNC(=O)C2CCN(c3nnc(-n4cccc4)s3)CC2)cc1OCC | 98 | 40* | 0.77 | 91 | 109 | 105
CCCOc1cc(C)c(S(=O)(=O)NC2CC(C)(C)NC(C)(C)C2)cc1C | x | x | x | 95 | 75 | x
COc1cccc(C(=O)Nc2cccc(NC(C)=O)c2)c1 | 94 | 33* | -2.1 | 75 | 78 | x
CC(O)CN1C(=O)C(CC(=O)Nc2ccc(Cl)cc2)SC1=Nc1ccccc1 (centres undefined) | 66 | 39* | -3.8 | 68 | 76 | 92
O=C(/C=C/c1ccccc1)NC(=S)Nc1ccc2c3c(cccc13)CC2 | x | x | x | 93 | 85 | x
COc1cccc(-c2nc(-c3ccc(NC(=O)Cc4ccccc4OC)cc3)no2)c1 | 101 | 107 | -0.0081 | 72 | 85 | 97
CCn1cc(C2C3=C(CC(C)(C)CC3=O)N(c3ccccc3)C3=C2C(=O)CC(C)(C)C3)c(C)n1 | x | x | x | 97 | 92 | x
Cc1ccc(C(=O)NCCCc2ccccc2)s1 | x | x | x | 101 | 101 | x
S=C(NCCC(c1ccccc1)c1ccccc1)Nc1ccccc1Cl | x | x | -3.4 | 85 | 92 | x
CCOCC(=O)Nc1nc2ccc(C)cc2s1 | 80 | 40 | -0.91 | 83 | 85 | 90
COC(=O)c1sc(-c2ccccc2)cc1NC(=O)c1ccc(OC)cc1 | x | x | x | 6 | 3.1* | x
CC(=O)Nc1ccc(C(=O)CSc2nnc3scc(-c4ccccc4)n23)cc1 | 92 | 53 | 0.2 | 90 | 111 | 95
CCOc1ccc(NS(=O)(=O)c2cc(OC)ccc2OC)cc1 | 92 | 77 | -0.28 | 92 | 83 | 98
COc1ccc(NC(=O)c2oc3ccccc3c2NC(=O)COc2ccccc2OC)c(OC)c1 | 7.2* | 19* | 0.99 | 45 | 25 | 71
Cc1[nH]n2c(=O)c3c(nc2c1-c1ccccc1)CCC3 | 80 | 25* | 1 | 83 | 97 | 96
Clc1ncnc2scc(C3COc4ccccc4O3)c12 (centres undefined) | 62 | 7.0* | -2.3 | 89 | 100 | 80
CCOC(=O)c1cc(NC(=O)CSCCO)ccc1Cl | 105 | 15* | 0.5 | 91 | 88 | 97
Cc1ccc(-n2c(C)cc(C(=O)CSc3n[nH]c(N)n3)c2C)cc1 | 89 | 32* | -2.1 | 60 | 48 | 88
SMILES | HUVEC inhibit | H69AR inhibit | Cav32 inh | PTEN del growth | bCat KO growth | Lung fibro prol
Cc1cccc(N2CCN(C(=O)CCCSc3nc4ccccc4[nH]3)CC2)c1C | 75 | 100 | -5.5* | 48 | 45 | 98
CCCCCN(C(=O)NC(=O)Nc1ccccc1C)S(=O)(=O)c1ccccc1 | x | x | x | 73 | 77 | x
CCOn1c(=O)c(C)[n+]([O-])c2ccccc21 | 100 | 88 | 0.52 | 98 | 99 | 101
CSc1nc2cc(Oc3cccc(Cl)c3Cl)c(Cl)cc2[nH]1 | x | x | -0.31 | x | x | x
CCCc1c(OCCCCc2nn[nH]n2)ccc(C(C)=O)c1O | 87 | 87 | 0.19 | 89 | 82 | 91
O=C(NNC(=O)C(c1ccccc1)c1ccccc1)c1ccccn1 | x | x | x | 6 | 4.8* | x
CC(C)C1CC(CCNCc2ccc(N(C)C)cc2)(c2ccccc2)CCO1 (centres undefined) | x | x | x | 2.6* | 2.3* | x
Cc1ccc(C(=O)NCc2ccco2)cc1Br | 103 | 95 | -1.7 | 105 | 103 | 101
CC(C)Cn1c(-c2ccco2)nc2c(c(=O)c3ccccc3n2C)c1=O | x | x | x | 63 | 56 | x
O=C1C(c2c(O)[nH]c3ccccc23)=Nc2ccccc21 | x | x | -0.22 | x | x | x
CC1CCCN(C(=O)Nc2cccc(NC(=O)N3CCCC(C)C3C)c2)C1C (centres undefined) | 101 | 75 | -5.8* | 96 | 96 | 105
CCCCCCCCCCCCCCCC(O)C(N)CO (centres undefined) | x | x | -3.5 | 1.5* | 1.9* | x
O=c1oc2c3c4c(cc2cc1-c1nc2ccccc2[nH]1)CCCN4CCC3 | 56 | 1.5* | x | x | x | 84
Cc1ccc2[nH]cc(CCNC(=O)Nc3ccccc3)c2c1 | 99 | 94 | -3.9* | 101 | 102 | 103
CCCCCCC(=O)N(O)C1CC(=O)N(Cc2ccccc2)C1=O (centres undefined) | 76 | 83 | -3.7 | 64 | 57 | 85
CCCCCCOc1ccc(/C=c2\s/c(=C(/C#N)C(=O)NCc3ccco3)n(-c3ccccc3)c2=O)cc1 | x | x | x | 7 | 4.7* | x
CCOC(=O)N1CCC(N2CCN(S(=O)(=O)c3ccc(C)cc3)CC2)CC1 | 92 | 29* | 1.4 | 100 | 91 | 94
COc1cc(C(=O)N2CCCN(c3nc4cc(C)ccc4cc3C#N)CC2)cc(OC)c1OC | 88 | 9.8* | 1.1 | x | x | 87
Cc1nc2ccc(S(=O)(=O)Nc3ccccc3C)cc2s1 | 67 | 33* | -0.25 | 56 | 56 | 91
COc1ccc(-c2nn3c(-c4ccccc4)nnc3s2)cc1 | 73 | 35* | 0.98 | 80 | 91 | 91
O=c1c2ccccc2c(-c2ccccc2)nn1-c1cc(Cl)ccc1[N+](=O)[O-] | x | x | -6.9* | 80 | 76 | x
CC/C(=N\n1nnnc1Nc1ccccc1)c1ccccc1 | 110 | 99 | -5.7* | 79 | 75 | 102
CCOc1cc(/C=N/N=C(N)N)ccc1OCc1ccc(Cl)cc1 | x | x | x | 1.2* | 1.3* | x
O=C(Nc1nc(-c2cccs2)cs1)c1cccc(S(=O)(=O)N2CCCCC2)c1 | 84 | 65 | -9.2* | 47 | 50 | 76
CN1CCN(c2ccc(S(=O)(=O)N3CCCCC3)cc2NC(=O)c2ccc(F)cc2F)CC1 | x | x | x | 70 | 69 | x
COc1ccc(-c2cc(-c3c(O)c(OC)c4occc4c3OC)[nH]n2)cc1 | 49 | 40 | -2.4 | 46 | 42 | 71

Screening data from PubChem.
